# Where two headings read alike, the source gives them in different places.
# Tests used:
# P. falciparum IspC [1] = target: T1, P. falciparum IspC (Plasmodium falciparum, UniProt O96693); test: P. falciparum IspC inhibition assay; format: biochemical
# T1 sequence (O96693 73-488): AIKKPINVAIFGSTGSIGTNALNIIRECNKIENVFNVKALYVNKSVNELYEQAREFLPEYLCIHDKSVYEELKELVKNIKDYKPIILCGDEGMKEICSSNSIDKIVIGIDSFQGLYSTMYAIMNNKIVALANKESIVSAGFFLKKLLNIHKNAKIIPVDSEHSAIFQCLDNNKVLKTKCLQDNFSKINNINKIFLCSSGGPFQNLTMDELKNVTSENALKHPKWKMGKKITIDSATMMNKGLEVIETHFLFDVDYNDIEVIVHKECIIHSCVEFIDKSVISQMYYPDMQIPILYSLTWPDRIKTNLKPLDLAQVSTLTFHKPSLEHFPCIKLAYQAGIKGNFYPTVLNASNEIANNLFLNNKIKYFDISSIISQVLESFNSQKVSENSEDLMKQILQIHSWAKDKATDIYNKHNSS
# How it was run: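 His6-tagged recombinant enzyme (E. coli Rosetta2(DE3), TALON-purified), 0.86 μM in 100 mM Tris pH 7.8, 25 mM MgCl2. Preincubated 10 min at 37 °C with inhibitor, then 150 μM NADPH added for 5 min. Reaction started with 144 μM DXP and A340 followed at 37 °C. IC50 from nonlinear sigmoidal fit of fractional activity versus inhibitor concentration; duplicate.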
# P. falciparum IspC [2] = target: T1, P. falciparum IspC; test: Mechanism of inhibition; format: biochemical; settings: for mode of inhibition with respect to DXP / mode of inhibition with respect to NADPH: Lineweaver-Burk plots; for mode of inhibition with respect to DXP: DXP varied 50-400 μM, NADPH 150 μM; for mode of inhibition with respect to NADPH: NADPH varied 6-30 μM, DXP 144 μM
# How it was run: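 N-terminal His6-tagged recombinant enzyme, expressed in E. coli Rosetta2(DE3) and purified by TALON affinity chromatography. […] NADPH oxidation read at 340 nm. Mode taken from Lineweaver–Burk linear fits, Ki from secondary plots; at least triplicate.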
# [3] = cited from earlier work
# P. falciparum IspC [4] = target: T1, P. falciparum IspC; settings: cited from earlier work
# [5] = test system: Mycobacterium tuberculosis; settings: antibacterial activity; cited from earlier work
SMILES,IC50 (P. falciparum IspC [1]) [µM],mode of inhibition with respect to DXP (P. falciparum IspC [2]),mode of inhibition with respect to NADPH (P. falciparum IspC [2]),serum half-life [3],mode of inhibition with respect to DXP (P. falciparum IspC [4]),mode of inhibition with respect to NADPH (P. falciparum IspC [4]),"Ki relative to DXP, fold higher than that of 3c (P. falciparum IspC [2]; 1d versus 3c) [fold]",Ki (P. falciparum IspC [2]) [µM],MIC [5] [µg/mL]
"O=C(CCc1ccccc1)N(O)C/C=C/P(=O)([O-])O.[Na+] [1b, Sodium Hydrogen [(1E)-3-(N-hydroxy-3-phenylpropanamido)prop-1-en-1-yl]phosphonate]",1.31,competitive,uncompetitive,,,,,,
"O=CN(O)CCCP(=O)(O)O [1a, fosmidomycin]",,,,short,competitive,uncompetitive,,,
O=C(CCCc1ccccc1)N(O)CCCP(=O)([O-])O.[Na+] [4a],1.34,competitive,uncompetitive,,,,,,
CC(=O)N(C/C=C/P(=O)([O-])O)OCc1ccc(-c2ccccc2)cc1.[Na+] [1d],5.67,competitive,competitive,,,,3,,
"CC(=O)N(O)CCCP(=O)(O)O [2a, FR900098]",,competitive,uncompetitive,short,competitive,uncompetitive,,0.009,> 500
CC(=O)N(CCCP(=O)([O-])O)OCc1ccc(-c2ccccc2)cc1.[Na+] [3c],0.804,competitive,competitive,,,,,,
"O=C(CCCc1ccccc1)N(O)C/C=C/P(=O)([O-])O.[Na+] [2b, Sodium Hydrogen [(1E)-3-(N-hydroxy-4-phenylbutanamido)prop-1-en-1-yl]phosphonate]",0.9,competitive,uncompetitive,,,,,,
"CCCCC(=O)N(O)CCCP(=O)([O-])O.[Na+] [3a, Sodium Hydrogen-3-(N-hydroxypentanamido)propylphosphonate]",2.45,competitive,uncompetitive,,,,,,
